Source: ChEMBL document CHEMBL1126625, “7-Azetidinylquinolones as antibacterial agents. Synthesis and structure-activity relationships” (J Med Chem, 1993)
Values after ≈ are worked out from the molar mass of the structure shown.

Experiments:
[1] = test system: Bacillus cereus; assay: Minimum inhibitory concentration (MIC) preventing growth of Bacillus cereus; assay type: functional
[2] = test system: Staphylococcus aureus; assay: Efficacy on systemic infections after oral administration in mice was determined against […] HS-93; assay type: functional
Outline: (§1)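 Mouse protection test using 4 groups of 10 mice. Mice were infected intraperitoneally with a bacterial suspension slightly above LD100. A single oral dose was given immediately after infection, with four doses, one per group, chosen from in vitro activity. Survival was scored after one week, and ED50 (total mg/kg protecting 50% of mice) was interpolated from group survival rates.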

[3] = test system: Enterobacter cloacae; assay: Minimum inhibitory concentration (MIC)preventing growth of Enterobacter cloacae; assay type: functional
[4] = test system: Staphylococcus aureus; assay: Minimum inhibitory concentration (MIC) preventing growth of […]; assay type: functional
[5] = test system: Escherichia coli; assay: Minimum inhibitory concentration (MIC)preventing growth of Escherichia coli; assay type: functional
[6] = test system: Mus musculus; assay: Blood level after oral administration in mice (50 mg/kg) was determined by bioassay procedure and represent total activity present in the serum; assay type: ADME, organism-based; conditions: in vivo
Outline: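 Single oral dose of 50 mg/kg to mice. Blood taken from groups of six mice at 0.5, 1, 2 and 4 h after dosing. Serum levels measured by disk agar diffusion bioassay with Bacillus subtilis ATCC 6633 on Seed Agar, plates incubated 18 h at 37 °C, giving total activity in serum. AUC 0-4 h expressed as μg/mL […].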

[7] = test system: Morganella morganii; assay: Minimum inhibitory concentration (MIC) preventing growth of Morganella morganii; assay type: functional
[8] = test system: Bacillus subtilis; assay: Minimum inhibitory concentration (MIC) preventing growth of Bacillus subtilis; assay type: functional
[9] = test system: Klebsiella pneumoniae; assay: Minimum inhibitory concentration (MIC)preventing growth of Klebsiella pneumoniae; assay type: functional
[10] = test system: Pseudomonas aeruginosa; assay: Efficacy on systemic infections after oral administration in mice was determined against Pseudomonas aeruginosa HS-116; assay type: functional; outline: as §1
[11] = test system: Escherichia coli; assay: Efficacy on systemic infections after oral administration in mice was determined against Escherichia coli HM-42; assay type: functional; outline: as §1
[12] = test system: Pseudomonas aeruginosa; assay: Minimum inhibitory concentration (MIC)preventing growth of Pseudomonas aeruginosa; assay type: functional
[13] = test system: Staphylococcus epidermidis; assay: Minimum inhibitory concentration (MIC) preventing growth of Staphylococcus epidermidis; assay type: functional
[14] = test system: Enterococcus faecalis; assay: Minimum inhibitory concentration (MIC) preventing growth of Streptococcus faecalis ATCC 10541; assay type: functional
[15] = test system: Proteus vulgaris; assay: Minimum inhibitory concentration (MIC) preventing growth of Proteus vulgaris; assay type: functional
[16] = test system: Staphylococcus epidermidis; assay: pIn vitro minimum inhibitory concentration (MIC) that prevented growth of Staphylococcus epidermidis ATCC 155-1 (Se) after incubation at 37 degree C for 18 h; assay type: functional

Structure (SMILES) | MIC [1] [µg/mL] | ED50 [2] [mg/kg] | MIC [3] [µg/mL] | MIC [4] [µg/mL] | MIC [5] [µg/mL] | AUC [6] [ng·h/mL] | MIC [7] [µg/mL] | MIC [8] [µg/mL] | MIC [9] [µg/mL] | ED50 [10] [mg/kg] | ED50 [11] [mg/kg] | MIC [12] [µg/mL] | MIC [13] [µg/mL] | MIC [14] [µg/mL] | MIC [15] [µg/mL] | MIC [16] [µg/mL]
CNC1CN(c2c(F)cc3c(=O)c(C(=O)O)cn(C4CC4)c3c2Cl)C1 | 0.12 (≈ 0.328 µM) | 15.2 | 0.015 (≈ 0.041 µM) | 0.06 (≈ 0.164 µM) | 0.015 (≈ 0.041 µM) | 4000 | 0.015 (≈ 0.041 µM) | 0.015 (≈ 0.041 µM) | 0.12 (≈ 0.328 µM) | 39 | 2 | 0.25 (≈ 0.683 µM) | 0.06 (≈ 0.164 µM) | 0.25 (≈ 0.683 µM) | 0.015 (≈ 0.041 µM) | –
CC1(N)CN(c2c(F)cc3c(=O)c(C(=O)O)cn(C4CC4)c3c2Cl)C1 | 0.06 (≈ 0.164 µM) | 4.1 | 0.03 (≈ 0.082 µM) | 0.06 (≈ 0.164 µM) | 0.03 (≈ 0.082 µM) | 2800 | 0.03 (≈ 0.082 µM) | 0.06 (≈ 0.164 µM) | 0.03 (≈ 0.082 µM) | 59.8 | 2 | 0.25 (≈ 0.683 µM) | 0.06 (≈ 0.164 µM) | 0.25 (≈ 0.683 µM) | 0.12 (≈ 0.328 µM) | –
CC1(N)CN(c2nc3c(cc2F)c(=O)c(C(=O)O)cn3-c2ccc(F)cc2F)C1 | 0.12 (≈ 0.297 µM) | 6.7 | 0.12 (≈ 0.297 µM) | 0.12 (≈ 0.297 µM) | 0.12 (≈ 0.297 µM) | 46400 | 0.25 (≈ 0.618 µM) | 0.06 (≈ 0.148 µM) | 0.06 (≈ 0.148 µM) | 108 | 3.1 | 1 (≈ 2.47 µM) | 0.12 (≈ 0.297 µM) | 0.5 (≈ 1.24 µM) | 0.5 (≈ 1.24 µM) | –
NC1CN(c2c(F)cc3c(=O)c(C(=O)O)cn(-c4ccc(F)cc4F)c3c2Cl)C1 | 0.015 (≈ 0.0354 µM) | 1.7 | 0.015 (≈ 0.0354 µM) | 0.015 (≈ 0.0354 µM) | 0.015 (≈ 0.0354 µM) | 13000 | 0.015 (≈ 0.0354 µM) | 0.015 (≈ 0.0354 µM) | 0.015 (≈ 0.0354 µM) | 55 | 2.3 | 0.12 (≈ 0.283 µM) | 0.015 (≈ 0.0354 µM) | 0.06 (≈ 0.142 µM) | 0.015 (≈ 0.0354 µM) | –
CC1COc2c(N3CC(C)(N)C3)c(F)cc3c(=O)c(C(=O)O)cn1c23 (stereo unspecified) | 0.5 (≈ 1.44 µM) | – | 0.12 (≈ 0.345 µM) | 0.5 (≈ 1.44 µM) | 0.12 (≈ 0.345 µM) | – | 0.25 (≈ 0.72 µM) | 0.12 (≈ 0.345 µM) | 0.015 (≈ 0.0432 µM) | – | – | 2 (≈ 5.76 µM) | – | 0.5 (≈ 1.44 µM) | 1 (≈ 2.88 µM) | 0.25 (≈ 0.72 µM)
CC1(N)CN(c2nc3c(cc2F)c(=O)c(C(=O)O)cn3C2CC2)C1 | 0.12 (≈ 0.361 µM) | 10.7 | 0.03 (≈ 0.0903 µM) | 0.25 (≈ 0.752 µM) | 0.03 (≈ 0.0903 µM) | 31700 | 0.06 (≈ 0.181 µM) | 0.03 (≈ 0.0903 µM) | 0.03 (≈ 0.0903 µM) | 52 | 2.8 | 0.5 (≈ 1.5 µM) | 0.12 (≈ 0.361 µM) | 0.25 (≈ 0.752 µM) | 0.12 (≈ 0.361 µM) | –
CC1(N)CN(c2nc3c(cc2F)c(=O)c(C(=O)O)cn3-c2ccc(F)cc2)C1 | 0.25 (≈ 0.647 µM) | 7.5 | 0.06 (≈ 0.155 µM) | 0.25 (≈ 0.647 µM) | 0.06 (≈ 0.155 µM) | 33000 | 0.12 (≈ 0.311 µM) | 0.06 (≈ 0.155 µM) | 0.06 (≈ 0.155 µM) | 82.7 | 1.3 | 2 (≈ 5.18 µM) | 0.25 (≈ 0.647 µM) | 4 (≈ 10.4 µM) | 1 (≈ 2.59 µM) | –
CC1(N)CN(c2c(F)cc3c(=O)c(C(=O)O)cn(-c4ccc(F)cc4F)c3c2Cl)C1 | 0.06 (≈ 0.137 µM) | 1.2 | 0.12 (≈ 0.274 µM) | 0.06 (≈ 0.137 µM) | 0.03 (≈ 0.0685 µM) | 23300 | 0.25 (≈ 0.571 µM) | 0.03 (≈ 0.0685 µM) | 0.03 (≈ 0.0685 µM) | 43 | 1.5 | 0.5 (≈ 1.14 µM) | 0.06 (≈ 0.137 µM) | 0.25 (≈ 0.571 µM) | 0.12 (≈ 0.274 µM) | –
CNC1(C)CN(c2nc3c(cc2F)c(=O)c(C(=O)O)cn3C2CC2)C1 | 0.12 (≈ 0.346 µM) | 9.6 | 0.06 (≈ 0.173 µM) | 0.25 (≈ 0.722 µM) | 0.03 (≈ 0.0866 µM) | 22900 | 0.06 (≈ 0.173 µM) | 0.03 (≈ 0.0866 µM) | 0.03 (≈ 0.0866 µM) | 102 | 3 | 1 (≈ 2.89 µM) | 0.25 (≈ 0.722 µM) | 1 (≈ 2.89 µM) | 0.25 (≈ 0.722 µM) | –
NC1CN(c2c(F)cc3c(=O)c(C(=O)O)cn(C4CC4)c3c2Cl)C1 | 0.12 (≈ 0.341 µM) | 7.2 | 0.015 (≈ 0.0426 µM) | 0.12 (≈ 0.341 µM) | 0.015 (≈ 0.0426 µM) | 8500 | 0.015 (≈ 0.0426 µM) | 0.06 (≈ 0.171 µM) | 0.06 (≈ 0.171 µM) | 34 | 1.1 | 0.25 (≈ 0.711 µM) | 0.12 (≈ 0.341 µM) | 0.12 (≈ 0.341 µM) | 0.015 (≈ 0.0426 µM) | –
